# Sampled rows, rich in hits. Any-hit rate of the full collection: about 3.5%.
# PRMT1 FP inh: inhibitors of human PRMT1. hit rate 1.3% among 370,000. inhibition, % at 2.79 µM. AID 652257. Q99873. recombinant PRMT1, activity-based probe fluorescence polarization;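 active means inhibition above about 21% made by adding two undisclosed values, limit read from the data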
# SIAE primary: blocks human sialic acid acetylesterase | Q9HAT2 | SIAE FP-Rh probe binding, fluorescence polarization | inhibition, % at 9.66 µM | hit rate 0.69% among 370,000 | AID 1053197;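 active means inhibition above a cutoff: mean of compounds within the control limits plus 3 SD of those, cut at about 17% in these data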;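 further: 0% = plate median of compound wells and 100% = probe without SIAE protein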
# TCR CD3 inh: inhibitors of human TCR-CD3 interaction; inhibition, % at 9.4 µM; TAMRA-labeled TCR probe fluorescence, biochemical; hit rate 0.37% among 360,000; in the data active means inhibition above about 19%;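 further: recombinant mutant TCR 2C K166C tagged with TAMRA read by polarization; 0% = receptor in buffer alone and 100% = receptor with positive control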
# HTRA1 inh: blocks human HTRA1 serine peptidase | Q92743 | recombinant HTRA1, FP-rhodamine activity-based probe, fluorescence polarization | inhibition, % at 5.96 µM | hit rate 0.5% among 340,000 | AID 504803; in the data active means inhibition above about 36%;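 further: 0% = enzyme with DMSO and 100% = wells lacking enzyme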
# ABHD4 inh: inhibits mouse alpha/beta hydrolase domain 4. hit rate 0.54% among 370,000. inhibition, % at 8.92 µM. purified mABHD4, FP-Rh probe fluorescence polarization;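 active means inhibition exceeding the mean over every tested compound plus 3 SD, cut at about 30% in these data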;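 further: 0% = plate median of compound wells and 100% = S159A mutant with DMSO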
# Target sequence (Q8VD66 whole entry, looked up, the tested form may be a part): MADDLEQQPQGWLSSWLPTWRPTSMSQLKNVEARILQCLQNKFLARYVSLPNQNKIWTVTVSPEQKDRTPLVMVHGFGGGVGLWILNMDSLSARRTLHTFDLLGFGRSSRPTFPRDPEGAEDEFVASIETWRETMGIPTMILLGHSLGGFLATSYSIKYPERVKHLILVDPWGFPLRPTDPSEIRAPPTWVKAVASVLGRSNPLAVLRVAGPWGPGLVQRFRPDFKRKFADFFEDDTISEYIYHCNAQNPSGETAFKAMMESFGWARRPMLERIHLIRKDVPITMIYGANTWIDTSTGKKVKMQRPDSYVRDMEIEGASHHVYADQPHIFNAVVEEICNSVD
#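 Material: mouse ABHD4 enzyme, wild type; Benchmarks: S159A mutant high control, sample median low control; Buffer or medium: HEPES pH 7.0, NaCl, Pluronic buffer; Signal: fluorescence polarization; Read-out: percent inhibition of probe binding, normalized to plate controls; Timing: pre-incubation 45 min, probe exposure 60 min, at 25 °C; Dosing: 8.92 µM, single dose.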
# rCAG binder: binds r(CAG) RNA repeats; r(CAG) RNA repeat, TO-PRO-1 dye displacement fluorescence; inhibition, % at 3 µM; hit rate 1.3% among 370,000; AID 651821;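 active means inhibition above the plate cutoff, the mean of all test compounds on that plate plus 3 SD, cut at about 35% in these data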;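 further: 0% = DMSO alone and 100% = 100 µM mitoxantrone as full dye displacement; higher means more dye released from RNA so lower well fluorescence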
# Active calls of the source: *; / = not tested or not shown.
SMILES,PRMT1 FP inh,SIAE primary,TCR CD3 inh,HTRA1 inh,ABHD4 inh,rCAG binder
CCOC(=O)C1=C(C)n2c(s/c(=C3\C(=O)Nc4ccccc43)c2=O)=NC1c1ccc(OC)cc1 (stereo not drawn),24.0*,-23.5,-0.5,-10.2,-15.2,29.3
O=c1[nH]c2ccccc2c(=O)c2ccccc12,6.3,-3.2,1.7,-1.0,3.6,1.4
COc1cc(C(=O)Nc2nc(C)c(Cc3ccc4c(c3)OCO4)s2)cc(OC)c1OC,22.7*,-8.6,-0.8,-11.3,-0.8,7.6
Nc1ncnc2nc(SCc3ccc(Cl)cc3Cl)[nH]c12,-1.9,21.3*,5.0,-1.2,6.9,4.4
COC(=O)CCC/C=C1/SCC(NC(=O)c2ccccc2)C1=O (stereo not drawn),25.6*,-9.2,1.1,1.3,1.8,29.2
COCCCN(C(=O)CSc1nc2ccccc2c(=O)n1C)c1c(N)n(Cc2ccccc2)c(=O)[nH]c1=O,22.7*,7.3,0.9,7.6,9.3,2.5
Cc1ccc(C(=S)N2CCN(Cc3ccccc3)CC2)cc1,22.0*,3.0,1.8,-1.7,0.5,-5.8
CC(C)(C)n1cnc2cc(NCc3cccs3)ccc21,0.4,5.0,3.3,-2.6,1.2,-5.5
CCC1CCc2c(sc(NC(=O)c3cnccn3)c2C(N)=O)C1 (stereo not drawn),24.3*,3.1,-6.6,2.0,7.1,0.8
O=C(c1ccccc1NS(=O)(=O)c1ccc([N+](=O)[O-])cc1[N+](=O)[O-])N1O[C@@H]2C=C[C@H]1C2,16.7,3.5,0.3,18.2,19.8,35.1*
CCOc1ccc(-c2cc(C(=O)OC)c3n(c2=O)CCC3)cc1,-3.3,0.9,/,/,1.2,0.3
O=C1CC(SCc2nc3ccccc3[nH]2)C(=O)N1c1cccc(Cl)c1 (stereo not drawn),30.8*,-14.3,-7.1,-9.3,-14.1,16.3
Cc1ccccc1C1CC(=O)Oc2cc(O)ccc21 (stereo not drawn),/,/,/,52.8*,/,/
CSC1=C(C#N)C(c2ccccc2Cl)C2=C(N1)c1ccccc1C2=O (stereo not drawn),3.2,6.2,0.1,-2.1,2.2,1.4
FC(F)(F)c1ccc2nc(CNc3nc(N4CCOCC4)nc4c3ncn4-c3ccsc3)[nH]c2c1,-0.4,5.2,/,/,-3.1,/
N=c1scc(-c2ccccc2)n1/N=C/c1ccco1,33.9*,2.4,-1.9,10.8,11.8,18.6
O=C(Nc1ccccc1)c1ccccc1NS(=O)(=O)c1ccc(Cl)s1,2.1,-2.8,-5.6,-26.8,-24.4,60.0*
CC(C)CCNC(=O)C(NS(=O)(=O)c1ccc2c(c1)c(=O)n(C)c(=O)n2C)c1ccccc1 (stereo not drawn),21.1*,-5.7,3.8,4.3,-2.0,-1.8
COC(c1ccccc1)c1nc2ccccc2[nH]c1=O (stereo not drawn),5.9,-6.6,-7.4,-5.9,-18.4,0.4
Cc1[nH][nH]c(=O)c1C(c1ccc(-c2ccc(F)cc2)o1)c1c(C)[nH][nH]c1=O,21.6*,3.9,-4.2,0.7,5.2,13.9
CCOC(=O)c1ccc(NC(=O)NC2CC3CCC(C2)N3Cc2nnnn2Cc2ccco2)cc1 (stereo not drawn),23.3*,-8.9,0.1,-14.9,-2.9,6.5
COc1cc(NS(=O)(=O)c2ccc(NS(=O)(=O)c3ccccc3)cc2)nc(OC)n1,-2.4,4.1,3.2,-1.8,4.6,-0.2
COc1cc(C(=O)N/N=C/c2cn(Cc3cccc(F)c3)c3ccccc23)ccc1O,7.4,29.5*,-6.3,2.9,5.3,18.9
Nc1ccc(N=Nc2ccccc2)c(N)n1,2.8,9.4,-3.1,15.1,16.3,5.2
O=c1cc(N2CCN(c3ccnc4cc(Cl)ccc34)CC2)[nH]c(=O)n1C1CCCCC1,-2.7,6.8,/,/,0.8,/
SMILES,PRMT1 FP inh,SIAE primary,TCR CD3 inh,HTRA1 inh,ABHD4 inh,rCAG binder
CC(C)CN1C(=O)c2ccc(C(=O)Nc3ccc(O)cc3C(=O)O)cc2C1=O,1.4,-9.6,6.2,1.6,-0.1,15.8
Cc1cccc(N2CCN(C(=O)CCC(=O)N3CC(C)Oc4ccccc43)CC2)c1C (stereo not drawn),-3.4,-4.8,20.5*,-2.1,-0.8,-0.7
Cc1ccc(S(=O)(=O)NC(=O)Nc2cc(C)ccc2F)cc1,0.2,2.8,4.1,-2.0,-0.3,5.9
N#Cc1c(NC(NC(=O)c2ccco2)C(=O)c2ccccc2)sc2c1CCCC2 (stereo not drawn),22.7*,-3.1,5.4,-3.5,3.0,17.1
CCCc1cc(=O)[nH]c(SCC(=O)NC(=O)c2ccccc2)n1,/,/,/,1.8,/,/
COc1ccc(NC(=S)NC(NC(=O)CCl)C(Cl)(Cl)Cl)c([N+](=O)[O-])c1 (stereo not drawn),/,/,/,41.8*,/,/
Cc1nc(S/C(=C\c2ccc(OCc3ccccc3Cl)cc2)C(=O)O)n[nH]1,-0.7,-1.8,3.4,-2.7,-0.2,15.6
CCn1ccc(C(=O)NC2=NCCS2)n1,24.0*,-0.8,5.9,-1.2,-4.8,-2.3
CCCCOCCCNC(=O)C[C@H]1C(=O)N(Cc2ccc(OC)cc2)C2=CCCCC[C@@]21C(=O)OC,2.2,-2.9,/,/,-0.7,-0.9
Cc1cccc(OCC(=O)Nc2nnc(-c3ccco3)s2)c1,1.5,-1.5,7.6,-6.8,-2.8,9.0
Cc1ccc(S(=O)(=O)Nc2cccc3cccnc23)cc1,-1.0,-0.8,0.0,-3.3,-2.4,-3.3
CC(=O)OCC1=C(C(=O)O)N2C(=O)C(NC(=O)CCn3nc(C)c(Cl)c3C)C2SC1 (stereo not drawn),23.7*,-4.8,1.9,5.6,-0.2,-1.3
O=C(COc1cccnc1[N+](=O)[O-])c1ccc(Cl)s1,51.7*,3.6,10.3,16.5,27.4,34.2
O=C(Nc1cccc(Cl)c1Cl)c1cc(S(=O)(=O)NCCc2ccccc2)ccc1F,-0.4,5.1,5.7,-22.6,-7.2,6.6
COc1ccc([C@H]2OC(=O)C[C@@H]2C(=O)N2CCCCC2)cc1OC,-0.8,-0.1,/,/,4.6,-0.3
Cn1ccnc1SCC(=O)Nc1sccc1C#N,22.3*,0.6,1.5,0.6,0.8,15.2
COc1ccc(/C=N/NC(=O)c2cccc([N+](=O)[O-])c2)cc1OS(=O)(=O)c1ccc(C)cc1,-5.0,0.1,-3.0,-29.4,-0.6,3.7
COC(=O)[C@]12C[C@H](CC(=O)N3CCCCC3)C(=O)N(Cc3cccc4ccccc34)C1=C[C@H](C(C)(C)C)O[C@@H]2C,0.7,6.8,/,/,2.4,4.3
COc1ccccc1NC1=C(NC(C)=O)C(=O)c2ccccc2C1=O,24.6*,-7.5,-2.8,7.7,4.8,-1.0
Cc1ccc(OCCNC(=O)[C@H]2O[C@@H](n3cnc4c(N)ncnc43)[C@H](O)[C@@H]2O)cc1C,2.0,10.8,3.4,/,7.7,-0.8
COC(=O)[C@]12CCCCC=C1N(Cc1ccc(OC)cc1)C(=O)[C@@H]2CC(=O)NCc1cccc(C(F)(F)F)c1,-9.5,-1.7,/,/,-12.2,-0.8
Cc1ccccc1Cn1cc(CN2[C@H](CC(C)C)COc3cc(Br)ccc3S2(=O)=O)nn1,0.7,1.0,/,/,-0.9,3.2
O=C(OC12CCCN(C1)/C(=C/c1cccc(Cl)c1)C2)c1ccc(F)cc1 (stereo not drawn),-3.2,-1.1,/,/,1.1,2.3
CN(C)c1ccc(NC(=O)c2sc(SCC(=O)Nc3nccs3)nc2N)cc1,4.5,24.4*,4.7,5.0,18.4,8.4
